Published values pooled from the literature.
Cell line: MCF7
Observed: cell growth or viability

SMILES | method | tested at | time | endpoint | result
COc1ccc(-c2c(Cc3ccccc3)[nH]c(=NC(=O)c3ccccc3F)n2C)cc1 |  |  |  | EC50 | 1.4 µM
Cc1ccc2nc(-c3ccc4c(c3)OCO4)[nH]c2c1 | MTT |  | 48 h | IC50 | > 100 µM
COc1ccc(C(=O)/C=C/c2ccc3c(c2)OCCO3)cc1S(N)(=O)=O | SRB | 10 µM |  | inhibition | 77%
c1ccc2[nH]c(-c3ccncc3)nc2c1 | MTT |  | 48 h | IC50 | > 100 µM
COc1ccc(C(=O)/C=C/c2cccc(Cl)c2Cl)cc1S(N)(=O)=O | SRB | 10 µM |  | inhibition | 140%
Cc1ccc2nc(-c3ccco3)[nH]c2c1 | MTT |  | 48 h | IC50 | > 100 µM
COc1cc(C(CC(=O)c2ccc(Cl)cc2)NCCc2ccc(O)c(O)c2)ccc1O (stereo not shown) | MTT |  |  | TGI | 3.05 µM
Cc1ccc2nc(-c3ccc([N+](=O)[O-])cc3)[nH]c2c1 | MTT |  | 48 h | IC50 | 10.5 µM
CC(C)c1cnn2c(NCc3ccccc3)cc(NC[C@H]3CCNC[C@@H]3O)nc12 |  | 0.1 µM | 9 days | inhibition | ~50%
COc1ccc(C(=O)/C=C/c2ccc(Cl)c(Cl)c2)cc1S(N)(=O)=O | SRB | 10 µM |  | inhibition | 149%
CCCCCCCCCCCCNC(=O)NCCCC[C@H](NS(C)(=O)=O)C(=O)N[C@H](C)C(=O)N[C@@H](CCCNC(=N)N)C(N)=O | MTT |  | 72 h | EC50 | 69.2 to 78.9 µM
COc1cc(C(CC(=O)c2ccc(Br)cc2)NCCc2ccc(O)c(O)c2)ccc1O (stereo not shown) | MTT |  |  | TGI | 0.4 µM
CCOc1cc(-c2nc3ccc(C)cc3[nH]2)ccc1O | MTT |  | 48 h | IC50 | 54.9 µM
COc1ccc(C(=O)/C=C/c2cc3c(cc2Br)OCO3)cc1S(N)(=O)=O | SRB | 10 µM |  | inhibition | 102%
Cc1ccc2nc(-c3ccc(Cl)cc3)n(Cc3ccccc3Cl)c2c1 | MTT |  |  | IC50 | 59.8 µM
COc1cc(C(CC(=O)c2ccc(C)cc2)NCCc2ccc(O)c(O)c2)ccc1O (stereo not shown) | MTT |  |  | TGI | 10.1 µM
COc1ccccc1/C=C/C(=O)c1ccc(OC)c(S(N)(=O)=O)c1 | SRB | 10 µM |  | inhibition | 92%
COc1cc(CNC(=O)C[C@H](C)CCC=C(C)C)ccc1OCc1cn(-c2ccc(Cl)cc2)nn1 | SRB | 10 µM |  | inhibition | 34%
CCOCCOCCOCCNC(=S)NCCCC[C@H](NS(C)(=O)=O)C(=O)N[C@@H](C)C(=O)N[C@@H](CCCNC(=N)N)C(N)=O | MTT |  | 72 h | EC50 | > 100 µM
Clc1ccc(-c2nc3ccccc3n2Cc2ccccc2)cc1 | MTT |  |  | IC50 | 40.2 µM
COc1cc(C(CC(=O)c2ccc([N+](=O)[O-])cc2)NCCc2ccc(O)c(O)c2)ccc1O (stereo not shown) | MTT |  |  | TGI | 0.29 µM
C[C@]12CC[C@@H]3c4ccc(O)cc4CC[C@H]3[C@@H]1CC[C@@H]2O | ATP luminescence |  | 72 h | EC50 | 22.5 µM
COc1ccc(C(=O)/C=C/c2cccc(Br)c2)cc1S(N)(=O)=O | SRB | 10 µM |  | inhibition | 177%
CCCCCCCC(=O)NCC(=O)OC | MTT | 10 µM | 48 h | inhibition | 45%
COc1ccc(C(=O)/C=C/c2cccc3ccccc23)cc1S(N)(=O)=O | SRB | 10 µM |  | inhibition | 160%
COc1cccc(-c2nc3ccccc3[nH]2)c1 | MTT |  | 48 h | IC50 | 51.4 µM
COc1ccc(C(=O)/C=C/c2cccc(Cl)c2)cc1S(N)(=O)=O | SRB | 10 µM |  | inhibition | 167%
CCCCCCCCCCCCNC(=S)NCCCC[C@H](NS(C)(=O)=O)C(=O)N[C@H](C)C(=O)N[C@@H](CCCNC(=N)N)C(=O)N1CCOCC1 | MTT |  | 72 h | EC50 | 64.7 to 93.7 µM
